In publication PMC9933231 (ACS Omega, 2023):
Converted amounts (≈) assume the structure as drawn.

Tests used:
Cytotoxicity assay [1] = type: cell-based; settings: human, HaCaT keratinocytes
Procedure, shortened: (§1)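 Cells were kept in RPMI 1640 with 10% FBS, penicillin and streptomycin at 37 °C in humidified 5% CO2, and subcultured every 3–4 days. They were seeded at 1 × 10^4 cells/well and left 24 h. Medium was then replaced with test samples, with doxorubicin as reference, for 24 h at 37 °C. CellTiter-Blue was added for 2 h at 37 °C, and fluorescence was read at ex 560/em 590 nm.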

Cytotoxicity assay [2] = type: cell-based; settings: human, HepG2 cells
Procedure, shortened: as §1

For `COc1cccc2c1C(=O)c1c(O)c3c(c(O)c1C2=O)C[C@@](O)(C(=O)CO)C[C@@H]3O[C@H]1C[C@H](N)[C@H](O)[C@H](C)O1` [doxorubicin], which IC50 at 24 h (Cytotoxicity assay [1]) is on record?
Its IC50 at 24 h is 19.8 ± 0.8 µg/mL (≈ 36.4 µM).

And the IC50 at 24 h (Cytotoxicity assay [2])?
The IC50 at 24 h was 11.4 ± 0.5 µg/mL (≈ 21 µM).
